Screening data (PubChem BioAssay)
A selection: hits, their analogues and other compounds. The true share with any hit is near 4.3%.
AHR activator: activates the human aryl hydrocarbon receptor | AID 2796 | hit rate 2.5% among 320,000 | P35869 | activation, % at 5 µM | AHR-responsive luciferase reporter cells, luminescence; in the data active means activation above about 47%;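 further: 0% = vehicle wells and 100% = reference agonist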
Hep lipid drop: modulators of hepatic lipid droplet formation. hit rate 0.4% among 240,000. AML12 mouse hepatocytes, oleate lipid droplets, BODIPY imaging. inhibition, % at 6.5 µM;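 active means lipid droplet intensity inhibited by at least 50%, with more than 500 cells counted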
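Assay system: AML12 hepatocytes (mouse); Probe or stimulus: oleic acid at 100 µM to induce lipid droplet formation; Dosing: compound at 6.5 µM only; Schedule: compound with oleate, overnight; Detection: fluorescence imaging, 20x objective, two fields per well; Measure: % inhibition of lipid droplet signal.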
SR-BI DiI-HDL act: enhances SR-BI lipid uptake from DiI-HDL | hit rate 0.096% among 320,000 | AID 504775 | CHO ldlA[mSR-BI] cells, DiI-HDL uptake fluorescence, 3 h; 100 = double the neutral-control signal | activation, % at 12.5 µM;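 active means mean replicate activation of at least 60% and every replicate at or above 60%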;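 further: 0% = median plate neutral-control signal and 100% = twice that signal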
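Assay system: LDL receptor-deficient CHO ldlA cells overexpressing murine SR-BI / Medium: BSA-supplemented, HEPES-buffered Ham's F12, pH 7.4 / Probe or stimulus: DiI-labelled HDL at 10 µg/mL final / Timing: compound with DiI-HDL co-incubation, 3 h at 37 °C / Technique: bottom-read cell fluorescence after medium removal, ex 550/em 595 nm / Measure: HDL uptake via cellular fluorescence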
SMARCA2 act: increases SMARCA2 function in MMTV reporter cells. MG213 cells, MMTV-luciferase reporter, dexamethasone, overnight. AID 652017. activation, % at 9.1 µM. hit rate 1% among 370,000; in the data active means activation above about 7.8%;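 further: 0% = vehicle wells and 100% = reference activator wells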
CR mimetic SO: caloric restriction mimetics inhibiting age-related superoxide in yeast; S. cerevisiae aged cells, superoxide DHE fluorescence; hits give low values; superoxide response (% of plate mean), % at 10 µM; hit rate 0.18% among 330,000; AID 2690;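 active means superoxide response under a set limit, about three screen SD below normal, cut at about 65% in these data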;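 further: yeast aged for seven days with compound at 30 °C before DHE staining; 100% = average MFI of all compound-treated wells on the plate with controls excluded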
SR-BI HDL uptake: inhibitors of mouse SR-BI mediated HDL lipid uptake; ldlA[mSR-BI] CHO cells, DiI-HDL uptake fluorescence, 3 h; Q61009; AID 488896; hit rate 0.96% among 320,000; inhibition, % at 12.5 µM;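 active means mean replicate inhibition of at least 70% and a set share of replicates each scoring 70 or more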;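 further: 0% = median of neutral control wells and 100% = median of positive control wells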
Starred values were filed as active, the others as inactive; . = no result shown.

SMILES	AHR activator	Hep lipid drop	SR-BI DiI-HDL act	SMARCA2 act	CR mimetic SO	SR-BI HDL uptake
COc1ccc(N(CCCN2C(=O)c3cccc4cccc(c34)C2=O)C(=O)c2cccnc2)cc1	75.5*	-10.2	9.3	2.5	109.4	-9.3
C/C=C/COC(=O)c1[nH]c2c(c1C)C(=O)CC(c1ccc(N(C)C)cc1)C2 (configuration not stated)	17.4	-0.5	-67.0	2.0	87.7	67.0
C/C(=N\NC(=O)c1nnn(-c2nonc2N)c1-c1ccccc1)c1cccnc1	.	-3.0	-8.1	-1.9	125.8	8.1
COc1ccc(-c2c(-c3cc(OC)cc(OC)c3)n(C)c3ccc(-c4cnc(OC)nc4)cc23)cc1	-2.4	.	-15.7	0.2	91.2	4.7
CN1C(=O)C2(N=c3ccccc3=N2)c2ccccc21	51.4*	.	15.4	.	112.7	-15.4
CCC(=O)N/C(N)=N/c1nc(C)c2cc(C)c(C)cc2n1	50.4*	-4.9	.	-1.9	120.1	.
CCOC(=O)C1=CCN(S(=O)(=O)c2cccc(Cl)c2)C1c1ccc(Cl)cc1 (configuration not stated)	.	.	.	-3.6	.	.
Cc1occc1C(=O)Nc1nnc(-c2cccs2)s1	76.3*	2.5	11.9	3.0	96.8	-11.9
Cc1c(NC(=O)Cc2ccccc2)cccc1C(=O)NN1C(=O)c2ccccc2C1=O	-0.9	2.5	11.5	-3.4	99.3	-11.5
O=C(Nc1ccccc1)c1cccc(C(F)(F)F)c1	1.6	-2.8	-1.2	-2.1	107.7	1.2
COc1cccc(CNC(=O)Cc2csc(NC(=O)Nc3ccccc3OC)n2)c1	12.0	.	-77.6	-2.2	107.1	77.5*
NNc1nc(Nc2ccc([N+](=O)[O-])cc2)nc(N2CCCCCC2)n1	67.6*	-3.9	2.4	-2.0	108.9	-2.4
CCN1CCCCC(NC(=O)COCc2ccccc2)C1=O (configuration not stated)	.	.	.	-1.4	.	.
Cc1ccc(Nc2nc(-c3ccc(F)cc3)cs2)nc1	.	.	-48.9	0.4	98.2	48.9
Cc1cccc(Oc2nc3c(c(=O)n(C)c(=O)n3C)n2C)c1	11.8	11.9	.	-3.7	100.1	.
CC(Oc1ccc(C(=O)NCCc2ccccc2)cc1)C(=O)O (configuration not stated)	10.0	-3.4	20.6	-1.6	106.2	-20.6
C=CCOC(=O)N[C@@H](c1coc2ccccc2c1=O)[C@@H](C)/C=C/CC(=O)OC	.	.	.	1.2	.	.
C(=N/Nc1nccs1)/c1cccnc1	12.5	15.9	10.3	0.5	102.8	-10.3
Oc1ccccc1OCc1nc2ccccc2s1	-7.7	1.8	-1.9	6.5	93.5	1.9
O=C(N/N=C/c1ccc([N+](=O)[O-])o1)c1cn(-c2ccccc2)nc1-c1ccc(Cl)cc1	9.0	-1.9	-111.9	-0.1	91.7	111.9*
CCOC(=O)c1cnn(-c2cc(Oc3ccccc3C)ncn2)c1N	6.2	-6.7	-1.6	-2.7	105.0	1.6
O=C(/C=C(\Nc1ccc(Cl)c(Cl)c1)c1ccccc1)c1ccccc1	.	.	.	1.0	.	.
COc1ccc(Nc2nnc(-c3ccc(O)cc3)c3ccccc23)cc1C(N)=O	46.8	-9.4	-22.0	-2.7	93.8	22.0
O=C(CN1CCCCCC1)Nc1nc2ccccc2s1	.	.	6.8	-0.5	.	-6.8
COC(=O)c1ccc(CNC(=O)Cn2nnnc2CN(C)C(C)C)cc1	56.1*	3.0	16.9	-3.0	90.5	-16.9
SMILES	AHR activator	Hep lipid drop	SR-BI DiI-HDL act	SMARCA2 act	CR mimetic SO	SR-BI HDL uptake
CC(C)CNc1cccc2c1S(=O)(=O)N(Cc1cn(Cc3ccc(C(F)(F)F)cc3)nn1)Cc1ccccc1O2	.	.	.	-3.8	.	.
CN(N=Cc1cccc2cccnc12)c1ccc([N+](=O)[O-])cc1[N+](=O)[O-]	.	.	-21.0	0.9	.	21.0
CCCCNC(=O)C[C@H]1C[C@@]2(C(=O)OC)C(=C[C@H](C(C)C)O[C@@H]2C2CC2)N(Cc2ccc(Cl)cc2Cl)C1=O	.	.	.	-1.6	.	.
CCCCOCC1CN(CCCC)S(=O)(=O)c2c(cccc2N2CCCCC2)O1 (configuration not stated)	.	.	.	-3.1	.	.
CCn1c(SCC(=O)c2ccc3ccccc3c2)nnc1-c1ccco1	77.8*	-1.7	10.5	-3.1	89.5	-10.5
O=C(Nc1ccc2c(c1)OCO2)NC1CCN(S(=O)(=O)c2ccc(F)cc2)CC1	.	.	.	-4.5	.	.
CCCNC(=O)c1ccc(N2CCC3(CC2)CC(c2cccc(Br)c2)=NO3)c([N+](=O)[O-])c1	0.3	1.2	-61.7	-2.8	99.9	61.7
O=C(OC12CCCN(C1)/C(=C/c1cccc(Cl)c1)C2)C1CCCCC1 (configuration not stated)	.	.	.	-2.3	.	.
NC(=S)N/N=C1/CCSc2ccc3ccccc3c21	1.6	0.2	-78.7	-2.1	107.8	78.7*
NS(=O)(=O)c1ccc(NCCCn2ccnc2)c([N+](=O)[O-])c1	5.3	0.1	7.9	-2.9	94.3	-7.9
NC(=O)c1c(NC(=O)COC(=O)c2ccc(S(=O)(=O)Nc3ccccc3)cc2)sc2c1CCCC2	5.0	-1.2	-95.1	-1.0	89.0	95.1*
COc1ccc(C2/C(=C(/O)c3ccc(C)cc3)C(=O)C(=O)N2c2ccccn2)cc1 (configuration not stated)	-0.3	6.5	-6.4	1.2	94.5	6.4
O=c1cc(CSc2nnc(Nc3ccccc3)s2)nc2sccn12	56.6*	22.9	-10.8	0.2	112.5	10.8
O=S(=O)(Cc1ccccc1)N1CCc2ccccc2C1	15.2	.	11.0	0.3	111.1	-11.0
NNC(=O)c1ccc(COc2cccc3ccccc23)o1	68.8*	-20.4	-20.1	0.4	111.6	20.1
Cn1c(SCC(=O)Nc2ccc(F)cc2)nc2c([nH]c3ccccc32)c1=O	13.9	-12.2	.	-5.1	110.3	.
NC(=O)N/N=C/c1cn(-c2ccccc2)nc1-c1cccs1	32.7	5.3	-17.3	3.5	92.9	17.3
COc1cccc(CNC(=O)COc2cc3c(c4oc(=O)cc(C)c24)CCC(C)(C)O3)c1	4.4	.	-77.1	0.6	87.8	77.1*
CCCCCn1c(=O)c(-c2nc3ccccc3[nH]2)c(O)c2ccccc21	17.0	18.9	-94.5	-0.5	88.1	94.6*
COc1ccc(Cl)cc1NC(=O)C1CCCO1 (configuration not stated)	2.3	.	-3.1	0.2	94.2	3.1
CC1=CCC(/C=N\Nc2nnc3c(n2)[nH]c2ccccc23)CC1 (configuration not stated)	54.9*	-1.1	.	.	102.0	.
Cc1nn(-c2ccccc2)c(C)c1C(=O)OCC(=O)Nc1ccccc1	0.1	.	16.1	6.1	76.7	-16.1
Cc1ccc(NC(=O)CC2S/C(=N/c3nccs3)N(C)C2=O)cc1C (configuration not stated)	52.5*	4.8	-63.5	-1.1	111.0	63.5
Cc1c(NC(=O)c2ccc3c(c2)C(=O)N(CC2CCCO2)C3=O)cccc1C(=O)O (configuration not stated)	3.5	2.3	-21.1	2.1	107.5	21.1
CCCCn1c(-c2cccs2)nc2oc3ccccc3c(=O)c2c1=O	2.3	-10.2	-12.9	0.8	98.4	12.9
Cc1cc2n(n1)SC(Nc1cc(Cl)ccc1Cl)N2 (configuration not stated)	62.9*	-14.8	-6.2	1.9	89.3	6.2
CN(C)CCCNC(=O)c1c(N)[nH]c(C(=O)c2ccc(Br)cc2)c1-c1ccc(Br)cc1	.	.	.	-4.3	.	.
COc1ccc(N2CCN(C(=O)CNC(=O)c3cn(-c4ccccc4OC)c(=O)c4ccccc34)CC2)cc1	2.3	-4.4	-73.6	-0.6	108.4	73.6*
COc1ccc(NC(=O)c2ccccc2OCc2ccc(F)cc2)c(OC)c1	1.8	-7.0	-94.2	-1.6	122.4	94.2*
